# Publication PMC3788622 (Journal of Medicinal Chemistry, 2013)
# “Also recorded” adds a separate entry of the source.
# Legend:
# [1] = tested on: male C57BL/6J mice; experiment: Histopathology after single subcutaneous injection; format: in vivo, mouse
# How it was run: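 After the single sc dose (1, 3 or 10 mg/kg, 25% DMSO/saline, 9-day observation), two representative mice per group were fixed in 10% formalin. A veterinary pathologist examined cecum, duodenum, heart, ileum, kidney, liver, lung, pancreas, spleen and stomach, blinded to animal identity.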
# [2] = tested on: male C57BL/6J mice; experiment: Escalating single dose subcutaneous injections: animal weight and behavior; format: in vivo, mouse; details: single sc injection at 1, 3, and 10 mg/kg, observed 9 days
# How it was run: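 Male C57BL/6J mice, 8 weeks old, were acclimatised 3 days after arrival. Groups of four received one sc dose of 1, 3 or 10 mg/kg in up to 200 μL 25% DMSO/saline. Doses were set by UV/vis using ε 69 500 M–1·cm–1 near 315 nm. Mice were weighed daily for 9 days, then sacrificed. Humane end point was visible duress or weight loss over 15% of starting weight.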
# [3] = tested on: male C57BL/6J mice; experiment: Histopathology after multiple subcutaneous injections; format: in vivo, mouse; details: 1 mg/kg sc every 3 days, three injections
# [4] = tested on: LNCaP xenografts; details: immunocompromised mice, three sc injections at 1 mg/kg; cited from earlier work
# [5] = tested on: male C57BL/6J mice; experiment: Serum markers of liver and kidney damage after multiple subcutaneous injections; format: in vivo, mouse; details: 1 mg/kg sc every 3 days, three injections
# How it was run: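 Male C57BL/6J mice, 8 weeks old, were dosed in groups of three with 1 mg/kg sc every 3 days for three injections and sacrificed 2 days after the last. Weight was recorded on injection days and at the end point. Retro-orbital blood was spun at 6000 rpm for 5 min. Serum ALT, AST, total bilirubin, BUN and creatinine were assayed blinded.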
# [6] = tested on: p53; details: cited from earlier work
# [7] = tested on: male C57BL/6J mice; experiment: Serum markers of liver and kidney damage after single subcutaneous injection; format: in vivo, mouse; details: single sc dose 1, 3, 10 mg/kg; dose stated in the value
# How it was run: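 All mice from the single sc dose groups (1, 3, 10 mg/kg in 25% DMSO/saline, n = 4, 9-day observation) were bled retro-orbitally. Serum was obtained by centrifugation at 6000 rpm for 5 min. ALT, AST, total bilirubin, BUN and creatinine were measured externally, blinded to animal identity.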
# [8] = tested on: p53; experiment: p53 protein ELISA; format: cell-based; details: LNCaP cells, 10 μM, 72 h
# How it was run: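 LNCaP cells were treated with 10 μM test compound for 72 h. Controls were DMSO vehicle and 1 μM doxorubicin for 24 h. RPB1 was measured with an RPB1-specific ELISA kit and total p53 with a pan-p53 ELISA kit, each following the kit instructions, in biological triplicates.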
smiles,measurement,setting,value
"CN(CCCNC(=O)c1cccc(C(=O)O)c1)CCCNC(=O)c1cc(NC(=O)c2cc(NC(=O)c3cc(NC(=O)c4nc(NC(=O)[C@H](N)CCNC(=O)c5cc(NC(=O)c6cc(NC(=O)c7cc(NC(=O)c8nccn8C)cn7C)cn6C)cn5C)cn4C)cn3C)cn2C)cn1C [Polyamide 1, ImPyPyPy-2-(R)^H2Nγ-ImPyPyPy∼NHMe∼IPA]",Liver lesions by histopathology (in words),[1]; single sc dose 3 mg/kg,Mild hepatocellular necrosis and apoptosis
same,Kidney lesions by histopathology (in words),[1]; single sc dose 10 mg/kg,Milder tubular regeneration and karyomegaly
same,Liver lesions by histopathology (in words),[1]; single sc dose 10 mg/kg,Mild hepatocellular necrosis and apoptosis
same,Weight loss,[2],significant weight loss only at 10 mg/kg
same,Kidney lesions by histopathology (in words),[3],"mild variable tubular attenuation, karyomegaly, and epithelial necrosis and apoptosis"
same,Liver lesions by histopathology (in words),[3],mild multifocal hepatocellular necrosis and apoptosis
same,Growth of LNCaP xenografts,[4],suppress the growth of LNCaP xenografts
same,Alteration of liver and kidney serum markers (in words),[5],elevated AST and ALT
same,Effect on cellular p53 protein,[6],increase cellular p53 protein
same,Elevation of serum markers of liver and kidney damage (in words),[7],"significant elevation of AST, ALT, and total bilirubin at 10 mg/kg; also recorded: moderate elevation of ALT at 3 mg/kg; also recorded: Elevation of creatinine and blood urea nitrogen (BUN) was not observed for any dose level"
same,Cellular level of p53 protein,[8],increases
